Paper PMC5776616 (Experimental and Therapeutic Medicine, 2017)
Where no end group is shown, it is not given here.

How the values were obtained:
S. mutans UA 159 [1] = test: MIC by broth microdilution, planktonic S. mutans UA159; assay type: cell-based, Streptococcus mutans; settings: for increase of antibacterial activity against S. mutans compared with hLF1-11 alone: planktonic S. mutans, from MICs; for MICs against the S. mutans strains: range over both S. mutans strains (UA159 and GS-5)
In short: (§1)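 Strains were grown anaerobically overnight in BHI at 37°C, diluted 1:20 and grown anaerobically 2.5 h to mid-log phase. Two-fold serial peptide dilutions in BHI were set up in 96-well round-bottom plates, and the final inoculum was 1×10^5 CFU/ml. The MIC was reported as the median of at least three independent experiments.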

S. gordonii ATCC-10558 = test: MIC by broth microdilution, planktonic S. gordonii; assay type: cell-based, Streptococcus gordonii
In short: as §1

[2] = system: multi-species biofilm of luc-ldh reporter strain of S. mutans, S. gordonii ATCC-10558 and S. sanguis ATCC-49295; test: Multi-species biofilm; assay type: cell-based; settings: for growth of S. gordonii and S. sanguis in multi-species biofilm: 5 min after treatment, peptide 128 µg/ml; for relative strength of effect on S. mutans in multi-species biofilm (ranking): order in words: strongest effects, followed by, then, Fig. 2B
In short: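 Mid-log cultures were adjusted to 1×10^7 CFU/ml in BHI with 0.5% sucrose (S. mutans luc-ldh reporter), 0.5% glucose (S. gordonii) or 0.5% mannose (S. sanguis). Wells were spun and grown anaerobically 4 h at 37°C into biofilm. Peptide in PBS was added at a final 128 µg/ml, then replaced with sugar-containing BHI. OD600 was read at 5–120 min, and S. mutans RLU after adding 1 mM D-luciferin. Groups were compared by one-way ANOVA.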

S. sanguis ATCC-49295 = test: MIC by broth microdilution, planktonic S. sanguis; assay type: cell-based, Streptococcus sanguis
In short: as §1

S. mutans UA 159 [3] = test: Differential protein expression; assay type: cell-based, Streptococcus mutans
In short: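 Mid-log S. mutans UA 159 (BHI, anaerobic, 1×10^6 CFU/ml) was exposed to test peptide at 20 µg/ml or an equal volume of sterile water, anaerobically at 37°C for 1 h. Cells were pelleted at 4°C and lysed with lysozyme plus protease inhibitors, on ice with sonication. Protein was cleaned, quantified and CyDye minimal-labelled. Spots were identified by positive-ion reflection MALDI-TOF-MS over m/z 700–4,000.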

[4] = S. mutans UA 159, C11H 20 µg/ml 1 h vs water control, gi|24379038

Sequence	growth of S. gordonii and S. sanguis in multi-species biofilm [2]	increase of antibacterial activity against S. mutans compared with hLF1-11 alone (S. mutans UA 159 [1])	MICs against the S. mutans strains (S. mutans UA 159 [1]; planktonic)	relative strength of effect on S. mutans in multi-species biofilm (ranking) [2]	further results
LSTFFRLFN [C12]	not affected				MIC against S. mutans (S. mutans UA 159 [1]; planktonic): > 256 µg/mL; MIC against S. gordonii (S. gordonii ATCC-10558): > 256 µg/mL; MIC against S. sanguis (S. sanguis ATCC-49295): > 256 µg/mL
TFFRLFNRGRRRRSVQWCA [C8H]	not affected	3–4 times	10.67 to 13.33 µg/mL	then	
LSTFFRLFNRSFTQGRRRRSVQWCA [C14H]	not affected	3–4 times	10.67 to 13.33 µg/mL		
LSTFFRLFNGRRRRSVQWCA [C12H]	not affected	3–4 times	10.67 to 13.33 µg/mL	strongest effects	
TFFRLFNRSFTGRRRRSVQWCA [C11H]	not affected	3–4 times	10.67 to 13.33 µg/mL	strongest effects	Average ration: Heat shock protein GrpE (HSP-70 cofactor) (master no. 1781) (S. mutans UA 159 [3]; S. mutans UA 159, C11H 20 µg/ml 1 h vs water control, gi|24378605): −4.2; Average ration: NAD synthetase (master no. 1628) (S. mutans UA 159 [3]; S. mutans UA 159, C11H 20 µg/ml 1 h vs water control, gi|24378953): −4.12; Average ration: Putative cell division A protein DivIV (master no. 1355) (S. mutans UA 159 [3]; [4]): −8; Average ration: Putative cell division protein DivIVA (master no. 1327) (S. mutans UA 159 [3]; [4]): −11.09; Average ration: Putative cell division protein DivIVA (master no. 1341) (S. mutans UA 159 [3]; [4]): −5.58; Average ration: Putative 40K cell wall protein precursor (master no. 654) (S. mutans UA 159 [3]; S. mutans UA 159, C11H 20 µg/ml 1 h vs water control, gi|24379086): −4.75; Average ration: Branch ed-chain amino acid aminotransferase (master no. 1241) (S. mutans UA 159 [3]; S. mutans UA 159, C11H 20 µg/ml 1 h vs water control, gi|24379628): −5.4; Average ration: Orotate phosphoribo-syltransferase (master no. 2141) (S. mutans UA 159 [3]; S. mutans UA 159, C11H 20 µg/ml 1 h vs water control, gi|24379645): −4.63; Average ration: Putative dTDP-4-keto-L-rhamnose reductase (master no. 2068) (S. mutans UA 159 [3]; S. mutans UA 159, C11H 20 µg/ml 1 h vs water control, gi|24379857): −5.54; Average ration: Ribosome recycling factor (master no. 2072) (S. mutans UA 159 [3]; S. mutans UA 159, C11H 20 µg/ml 1 h vs water control, gi|24380004): −4.7; Average ration: Hypothetical protein SMU.1716c (master no. 2188) (S. mutans UA 159 [3]; S. mutans UA 159, C11H 20 µg/ml 1 h vs water control, gi|24380090): −6.14; Average ration: Putative trans-2-enoyl-ACP reductase (master no. 1551) (S. mutans UA 159 [3]; S. mutans UA 159, C11H 20 µg/ml 1 h vs water control, gi|24380114): −4.34; Average ration: Hypothetical protein SMU.1760c (master no. 1506) (S. mutans UA 159 [3]; S. mutans UA 159, C11H 20 µg/ml 1 h vs water control, gi|24380128): −5.93; Average ration: Hypothetical protein SMU.1789c (master no. 1576) (S. mutans UA 159 [3]; S. mutans UA 159, C11H 20 µg/ml 1 h vs water control, gi|24380155): −6.04; Average ration: Elongation factor P (master no. 2035) (S. mutans UA 159 [3]; S. mutans UA 159, C11H 20 µg/ml 1 h vs water control, gi|24380208): −4.19; Average ration: Single-strand DNA-binding protein (master no. 2334) (S. mutans UA 159 [3]; S. mutans UA 159, C11H 20 µg/ml 1 h vs water control, gi|24380219): −5.37; Average ration: Inositol-5 monophosphate dehydrogenase (master no. 824) (S. mutans UA 159 [3]; S. mutans UA 159, C11H 20 µg/ml 1 h vs water control, gi|24380485): −12.84; 21 protein spots with a mean change ratio of 1.5 (S. mutans UA 159 [3]; S. mutans UA 159, C11H 20 µg/ml, 1 h): downregulated
GRRRRSVQWCA [hLF1-11, reference compound]	not affected		37.33 to 48.00 µg/mL		
STFFRLFNRSFTQGRRRRSVQWCA [C13H]	not affected	3–4 times	10.67 to 13.33 µg/mL		
